Source: PubChem BioAssay
Sampled rows, rich in hits. Any-hit rate of the full collection: about 1.8%.
CCR6 antagonist – antagonists of human CCR6 receptor. 340,000 compounds, 0.49% hits. P51684. CHO-K1 CCR6 PathHunter beta-arrestin, luminescence, CCL20-stimulated. AID 493098. inhibition, % at 20 µM;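 active = compounds whose inhibition of the agonist-driven luminescence signal at 20 µM reaches about 50%, limit read from the data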;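 note: cells stimulated with CCL20 at 14 nM final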
Target sequence (P51684 whole entry, looked up): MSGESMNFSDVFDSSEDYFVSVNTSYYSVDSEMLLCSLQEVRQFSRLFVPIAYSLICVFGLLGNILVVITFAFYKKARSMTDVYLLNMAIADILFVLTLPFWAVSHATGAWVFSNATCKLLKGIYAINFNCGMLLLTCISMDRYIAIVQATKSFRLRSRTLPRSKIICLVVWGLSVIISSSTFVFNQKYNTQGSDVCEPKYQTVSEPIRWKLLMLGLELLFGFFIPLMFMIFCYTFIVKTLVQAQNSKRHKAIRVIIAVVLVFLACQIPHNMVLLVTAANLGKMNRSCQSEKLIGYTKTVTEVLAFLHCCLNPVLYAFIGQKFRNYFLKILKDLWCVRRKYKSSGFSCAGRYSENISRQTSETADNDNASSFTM
APJ antagonist – blocks the human apelin receptor APJ; 330,000 compounds, 0.32% hits; AID 2521; inhibition, % at 20 µM; P35414; CHO-K1 APJ beta-arrestin complementation, luminescence;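 active = inhibition above about 40% at 20 µM, limit read from the data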;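 note: cells challenged with 10 nM apelin-13 agonist together with compound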
CXCR6 inh – blocks human CXCR6 beta-arrestin recruitment | O00574 | CHO-K1 PathHunter CXCR6 beta-arrestin, luminescence | inhibition, % at 20 µM | 360,000 compounds, 0.36% hits | AID 602244; in the data active = inhibition above about 34%, passing the limit was not always enough;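 note: antagonist mode with CXCL16 agonist at 10 nM final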
EBI2 block – blocks human EBI2 receptor beta-arrestin signaling | P32249 | EBI2 beta-arrestin recruitment, luminescence, 7a,25-OHC stimulated | inhibition, % at 5 µM | 360,000 compounds, 0.81% hits; in the data active = inhibition above about 38%;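 note: enzyme fragment complementation signal reports receptor beta-arrestin coupling in cells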
Target sequence (P32249 whole entry, looked up, the tested form may be a part): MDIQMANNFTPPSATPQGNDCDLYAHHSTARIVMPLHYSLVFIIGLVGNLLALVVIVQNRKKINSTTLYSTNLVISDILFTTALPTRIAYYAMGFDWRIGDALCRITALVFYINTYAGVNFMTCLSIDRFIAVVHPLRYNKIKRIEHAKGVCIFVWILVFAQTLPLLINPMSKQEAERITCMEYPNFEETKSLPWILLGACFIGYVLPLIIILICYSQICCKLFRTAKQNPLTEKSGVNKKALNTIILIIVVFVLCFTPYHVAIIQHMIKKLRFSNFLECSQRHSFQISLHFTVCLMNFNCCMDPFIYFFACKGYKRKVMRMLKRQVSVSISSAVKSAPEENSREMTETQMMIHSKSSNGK
APJ agonist – agonists of human APJ apelin receptor; activation, % at 20 µM; AID 2520; 330,000 compounds, 0.11% hits; CHO-K1 APJ PathHunter beta-arrestin, luminescence; 0% DMSO wells, 100% apelin;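 active = activation more than six SD over the plate average, tested at 20 µM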
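Assay system: CHO-K1 APJ beta-arrestin complementation cell line / Compound: single test compound dose, 20 µM final, 1% DMSO / Times: overnight seeding, 90 min compound at 25 °C, 1 h detection / Technique: beta-gal luminescence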
Beta2AR agonist – agonists of human beta-2 adrenergic receptor inducing internalization; P07550; Am2.2-beta2AR cells, FAP receptor internalization, flow cytometry; response, % (no concentration beside the values); 340,000 compounds, 0.43% hits; AID 504454;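 active = response above a set limit, near 3 SD of response in nonfluorescent compounds, cut at about 42% in these data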
B2AR ag CP1 – human beta-2 adrenergic receptor agonism, cherry pick; shares compounds with Beta2AR agonist; 1,100 compounds, 25% hits; Am2.2-beta2AR cells, FAP surface receptor, flow cytometry; active compounds read low; percent response (surface receptor), % at 10 µM;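 active = surface receptor percent response at or below 58%, roughly 3 SD from nonfluorescent compounds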
B2AR FAP counter – counter-screen for beta-2AR agonists: fluorescence in Am2.2 cells; AID 588765; shares compounds with Beta2AR agonist; calls only at 10 µM; FAP fluorogen flow cytometry, fluorescence counterscreen; active compounds read low; 1,100 tested, under 10 active;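 active = percent response below a set limit in fluorescence channel 1 and below 50% in channel 8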
Large screens that a line does not name were inactive (follow-up assays come after a bar, where shown).

CC1CCC(=O)N(CCC#N)CC1 (centres undefined)	none
COc1ccc(CN2CCC[C@]3(N[C@H](c4ccccc4)[C@@H]4C(=O)N(C)C(=O)[C@@H]43)C2=O)cc1	none (no result: CCR6 antagonist, APJ antagonist, APJ agonist, Beta2AR agonist)
O=C(Cn1cc(C(F)(F)F)cc(Cl)c1=O)Nc1cccc(Cl)c1	none
O=C(Cc1ccc(NC(=O)C2CCN(C(=O)CCc3ccccc3)CC2)cc1)Nc1ccc(C(=O)N2CCOCC2)cc1	none (no result: APJ antagonist, APJ agonist)
CN(C)c1nc(=NCc2ccco2)ss1	CCR6 antagonist 104, CXCR6 inh 100 (no result: APJ antagonist, APJ agonist) | B2AR ag CP1 inactive | B2AR FAP counter inactive
COc1ccc(C(C)(NC(C)=O)c2nc(-c3cccc4cccnc34)cs2)cc1 (centres undefined)	none (no result: CCR6 antagonist, APJ antagonist, APJ agonist, Beta2AR agonist)
CN(C)c1ccc(C=c2c3ccccc3n3c2c2ccccc2[n+]3C)cc1	Beta2AR agonist 49.8 (no result: APJ antagonist, APJ agonist) | B2AR ag CP1 inactive | B2AR FAP counter inactive
CC12C(=O)N(c3nccs3)C(=O)C1(C)C1CCC2O1 (centres undefined)	none (no result: APJ antagonist, APJ agonist, Beta2AR agonist)
S=C1NCN(Cc2ccco2)CN1Cc1ccco1	none
COc1cccc(-n2c(SCC(=O)NC3CC3)nc3ccccc3c2=O)c1	none (no result: CCR6 antagonist, APJ antagonist, APJ agonist, Beta2AR agonist)
COc1ccc2[nH]c3c(NCCC4=CCCCC4)ncnc3c2c1	Beta2AR agonist 45 (no result: APJ antagonist, APJ agonist) | B2AR ag CP1 inactive | B2AR FAP counter inactive
Cc1ccnc(NC(=O)c2ccc([N+](=O)[O-])o2)c1	Beta2AR agonist 49 | B2AR ag CP1 inactive | B2AR FAP counter inactive
CCCn1c(SCC(=O)c2cc(C)n(-c3cc(C)on3)c2C)n[nH]c1=O	none
Cc1cccc(NC(=O)c2cc(-c3cccnc3)nc3c(C)cccc23)n1	Beta2AR agonist 75.1 | B2AR ag CP1 inactive | B2AR FAP counter inactive
COCCNC(=S)N/N=C(\C)c1ccc(Cl)s1	none | B2AR ag CP1 inactive | B2AR FAP counter inactive
CC1C[C@@]2(NC(=O)NC2=O)C(C)CN1C (some centres undefined)	Beta2AR agonist 46 | B2AR ag CP1 inactive | B2AR FAP counter inactive
COc1ccccc1/C=C/c1onc(C)c1S(=O)(=O)N1CCC(C(=O)NC(C)C)CC1	Beta2AR agonist 44 | B2AR ag CP1 inactive | B2AR FAP counter inactive
Clc1ccc(OCc2nnc(SCc3nc4ccccc4[nH]3)n2Cc2ccco2)cc1	Beta2AR agonist 111.2 | B2AR ag CP1 38.5 | B2AR FAP counter inactive
O=C(CNC(=O)c1ccco1)NNC(=O)c1cccc(Cl)c1	none
NC(CCc1ccccc1)c1csc(NC(=O)NCC2CCCCC2)n1 (centres undefined)	none (no result: CCR6 antagonist, APJ antagonist, APJ agonist, Beta2AR agonist)
COCCCNc1ncnc2c1sc1nc(-c3ccco3)c3c(c12)CC(C)(C)OC3	Beta2AR agonist 99 | B2AR ag CP1 20 | B2AR FAP counter inactive
O=C(NCCCN1CCN(CCCNC(=O)c2ccccc2F)CC1)c1ccccc1F	none | B2AR ag CP1 inactive | B2AR FAP counter inactive
Cc1ccc(-c2nnc(SCC(=O)N/N=C/c3ccccc3C(=O)O)n2-c2ccccc2)cc1	none (no result: CCR6 antagonist, CXCR6 inh, EBI2 block, Beta2AR agonist)
CCOc1ccc(C(C)=O)cc1CSc1nc2nc(C)cc(C)n2n1	none
O=C(Nc1ccc(F)cc1)c1cccc(N2C(=O)c3ccccc3C2=O)c1	none | B2AR ag CP1 inactive | B2AR FAP counter inactive
Cn1c(=O)c2cc(NC(=O)Nc3ccccc3)ccc2n1Cc1ccccc1	none (no result: CCR6 antagonist, APJ antagonist, APJ agonist, Beta2AR agonist)
COc1ccc(S(=O)(=O)N2CCOCC2)cc1NC(=O)COc1ccc(C(C)=O)cc1OC	none
O=c1[nH]c2ccccc2cc1CN(Cc1ccco1)S(=O)(=O)c1ccccc1	none | B2AR ag CP1 inactive | B2AR FAP counter inactive
Cc1ccc(O)c(NC(=O)c2cccc(NC(=O)c3ccco3)c2)c1	Beta2AR agonist 84.8 | B2AR ag CP1 18.5 | B2AR FAP counter inactive
CCc1ccccc1N(C)S(=O)(=O)c1ccc2[nH]cc(C(=O)O)c(=O)c2c1	Beta2AR agonist 76 | B2AR ag CP1 inactive | B2AR FAP counter inactive
CCCCCCCCN1[C@@H](CC(=O)O)c2ccc(C(F)(F)F)cc2S1(=O)=O	none
Cc1cc(C)nc(NS(=O)(=O)c2ccc(NC(=O)COc3ccccc3)cc2)n1	Beta2AR agonist 118.0 | B2AR ag CP1 inactive | B2AR FAP counter inactive
CCNc1nc(SCC(=O)Nc2ccc(Cl)c(Cl)c2)nc(N2CCOCC2)n1	none
COC(=O)c1ccc2c(=O)[nH]c(CSc3nc(-c4ccc(F)cc4)cs3)nc2c1	Beta2AR agonist 64 | B2AR ag CP1 inactive | B2AR FAP counter inactive
COc1ccc(N(C(=O)CCl)C(C(=O)NC2CCCCC2)c2cccnc2)cc1 (centres undefined)	none
CSc1ccc(S(=O)(=O)N2CCC(C(=O)NCC3CCCO3)CC2)cc1 (centres undefined)	Beta2AR agonist 155 | B2AR ag CP1 inactive | B2AR FAP counter inactive
CC(C)C[C@H]1COc2cc(N3CC[C@H](O)C3)ccc2S(=O)(=O)N1	none (no result: CCR6 antagonist, APJ antagonist, APJ agonist, Beta2AR agonist)
Cc1[nH]n(-c2ccccc2)c(=O)c1N=Nc1ccc(C(=O)O)cc1	none
O=C(NCCNc1ccc([N+](=O)[O-])cc1)c1ccccc1Br	Beta2AR agonist 46.1 | B2AR ag CP1 inactive | B2AR FAP counter inactive
COc1cc(CNCCc2c[nH]c3ccccc23)ccc1OCc1ccc(F)cc1	Beta2AR agonist 72.3 | B2AR ag CP1 55.6 | B2AR FAP counter inactive
COc1ccc(C(=O)NCCCN2CCN(CCCNC(=O)c3ccc(OC)c(OC)c3)CC2)cc1OC	none | B2AR ag CP1 inactive | B2AR FAP counter inactive
Cc1nc2ccc(Cl)cc2c(-c2ccccc2F)c1CC(=O)O	none
CCN(CC)CCNC(=O)CCc1c(C)nc2c(c(C)nn2-c2ccc(C)c(C)c2)c1C	none
CCCCNC(=O)c1ccc(NS(=O)(=O)c2ccc3[nH]c(=O)[nH]c3c2)cc1	none
Cn1c(CNc2nc(-c3ccccc3)cs2)nnc1SCC(=O)N1CCc2ccccc21	Beta2AR agonist 46.5 | B2AR ag CP1 inactive | B2AR FAP counter inactive
CC1(C(=O)NS(=O)(=O)c2ccccc2)CCN1C(=O)CCc1ccc(Cl)cc1Cl (centres undefined)	none (no result: CCR6 antagonist, APJ antagonist, APJ agonist, Beta2AR agonist)
CC(=O)C1=CCC(c2ccccc2)N(Cc2ccccc2)C1 (centres undefined)	none (no result: CCR6 antagonist, APJ antagonist, CXCR6 inh, APJ agonist, Beta2AR agonist)
COc1ccc2c(c1)c1nc3n(c(=O)c1n2CC(=O)Nc1ccccc1)CCCS3	none
COC(=O)c1ccc(NC(=O)COc2ccc(S(=O)(=O)N3CCCCC3)cc2)cc1	Beta2AR agonist 87.0 | B2AR ag CP1 9.0 | B2AR FAP counter inactive
CCOc1ccc2nc(SCCNS(=O)(=O)c3ccccc3)sc2c1	Beta2AR agonist 61 | B2AR ag CP1 inactive | B2AR FAP counter inactive
CCOc1ccc(Cl)cc1-c1cc(C(=O)Nc2ccc(F)cc2)[nH]n1	none (no result: CCR6 antagonist, APJ antagonist, APJ agonist, Beta2AR agonist)
Cc1cccc(Oc2ccccc2NC(=O)C2=COCCO2)c1	none
O=C(CSc1nnc2ccccn12)Nc1ccc2c(c1)OCCO2	none
